Test results taken from ChEMBL document CHEMBL1122008, “Lipophilic 5'-(alkyl phosphate) esters of 1-beta-D-arabinofuranosylcytosine and its N4-acyl and 2,2'-anhydro-3'-O-acyl derivatives as potential prodrugs” (1982).

Assays:
Type in all cases: functional
Mus musculus [1] = test: Antitumor activity against L1210/ara-C leukemia in mice (Average weight per mouse on day 1.) at the dose of 1000 mg/kg
In short: (§1)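 Male B6D2F1J mice, groups of 5–9, inoculated ip with 10^5 L1210/ara-C cells on day 0. Dosing began day 1 on a qd×5 or q4d(2,6) schedule. Ara-C was given in sterile water, the n-butyl phosphate ester in 0.05 M pH 7.4 potassium phosphate buffer, and others as suspensions in 0.4% Tween 80/0.5% CMC/0.9% benzyl alcohol/0.9% saline. Mice were weighed on days 1 and 7; 7-day change given in g and %.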

Mus musculus [2] = test: Antitumor activity against L1210 leukemia in mice (Average weight per mouse on day 1.) at the dose of 200 mg/kg
In short: (§2)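 Male B6D2F1J mice (5–9 per group) received 10^5 L1210 cells i.p. on day 0 and drug from day 1, given qd×5 or q4d(2,6). Vehicles were sterile water, 0.05 M potassium phosphate pH 7.4, or 0.4% Tween 80/0.5% CMC/0.9% benzyl alcohol/0.9% saline. Read-out is average body weight per mouse (g) on day 1.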

Mus musculus [3] = test: Antitumor activity against L1210 leukemia in mice (Average 7-day weight change) at the dose of 100 mg/kg
In short: (§3)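 Male B6D2F1J mice, groups of five to nine, inoculated ip with 10^5 L1210 cells on day 0. Drug treatment started day 1 on qd×5 or q4d(2,6) schedule. Vehicles: ara-C in sterile water; the n-butyl phosphate ester in 0.05 M pH 7.4 potassium phosphate buffer; others as suspensions in 0.4% Tween 80/0.5% low-density CMC/0.9% benzyl alcohol/0.9% saline. Mice weighed days 1 and 7; 7-day weight change given as g/mouse and %.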

Mus musculus [4] = test: Antitumor activity against L1210/ara-C leukemia in mice (Average 7-day weight change (%)) at the dose of 200 mg/kg
In short: (§4)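 Male B6D2F1J mice (5–9 per group) were given 10^5 L1210/ara-C cells i.p. on day 0, with treatment from day 1 on qd×5 or q4d(2,6). Vehicles were sterile water, pH 7.4 0.05 M phosphate buffer, or a Tween 80/CMC/benzyl alcohol saline suspension. Weights were taken on days 1 and 7; change is expressed in g/mouse and as a percentage.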

Mus musculus [5] = test: Antitumor activity against L1210 leukemia in mice (Percent increase in life span.) at the dose of 100 mg/kg
In short: (§5)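 Male B6D2F1J mice, groups of 5–9, inoculated ip with 10^5 L1210 cells on day 0. Dosing starts day 1 on a qd×5 or q4d(2,6) schedule. Vehicles are sterile water, pH 7.4 0.05 M potassium phosphate buffer, or 0.4% Tween 80/0.5% CMC/0.9% benzyl alcohol/0.9% saline. %ILS = (T/C − 1)×100 from median survival. Weights taken days 1 and 7.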

Mus musculus [6] = test: Antitumor activity against L1210/ara-C leukemia in mice (Average 7-day weight change) at the dose of 250 mg/kg; in short: as §4
Mus musculus [7] = test: Antitumor activity against L1210 leukemia in mice (Percent increase in life span.) at the dose of 250 mg/kg; in short: as §5
Mus musculus [8] = test: Antitumor activity against L1210 leukemia in mice (Average 7-day weight change (%)) at the dose of 50 mg/kg; in short: as §3
Mus musculus [9] = test: Antitumor activity against L1210/ara-C leukemia in mice (Average 7-day weight change) at the dose of 100 mg/kg; in short: as §4
Mus musculus [10] = test: Antitumor activity against L1210 leukemia in mice (Average weight per mouse on day 1.) at the dose of 500 mg/kg; in short: as §2
Mus musculus [11] = test: Antitumor activity against L1210 leukemia in mice (Average weight per mouse on day 1.) at the dose of 250 mg/kg; in short: as §2
Mus musculus [12] = test: Antitumor activity against L1210/ara-C leukemia in mice (Percent increase in life span.) at the dose of 50 mg/kg
In short: (§6)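 Same protocol as the L1210 assay, but with 10^5 kinase-deficient L1210/ara-C cells inoculated ip into male B6D2F1J mice (groups of 5–9) on day 0. Treatment begins day 1, qd×5 or q4d(2,6). %ILS = (T/C − 1)×100 using median survival times of treated and control groups. Body weight recorded days 1 and 7.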

Mus musculus [13] = test: Antitumor activity against L1210 leukemia in mice (Percent increase in life span.) at the dose of 1000 mg/kg; in short: as §5
Mus musculus [14] = test: Antitumor activity against L1210/ara-C leukemia in mice (Average 7-day weight change (%)) at the dose of 100 mg/kg; in short: as §4
Mus musculus [15] = test: Antitumor activity against L1210/ara-C leukemia in mice (Average weight per mouse on day 1.) at the dose of 250 mg/kg; in short: as §1
Mus musculus [16] = test: Antitumor activity against L1210/ara-C leukemia in mice (Average 7-day weight change (%)) at the dose of 1000 mg/kg; in short: as §4
Mus musculus [17] = test: Antitumor activity against L1210 leukemia in mice (Percent increase in life span.) at the dose of 200 mg/kg; in short: as §5
Mus musculus [18] = test: Antitumor activity against L1210 leukemia in mice (Average 7-day weight change (%)) at the dose of 100 mg/kg; in short: as §3
Mus musculus [19] = test: Antitumor activity against L1210/ara-C leukemia in mice (Average 7-day weight change) at the dose of 50 mg/kg; in short: as §1
Mus musculus [20] = test: Antitumor activity against L1210/ara-C leukemia in mice (Percent increase in life span.) at the dose of 250 mg/kg; in short: as §6
Mus musculus [21] = test: Antitumor activity against L1210/ara-C leukemia in mice (Average 7-day weight change) at the dose of 200 mg/kg; in short: as §4
Mus musculus [22] = test: Antitumor activity against L1210/ara-C leukemia in mice (Percent increase in life span.) at the dose of 200 mg/kg; in short: as §6
Mus musculus [23] = test: Antitumor activity against L1210 leukemia in mice (Percent increase in life span.) at the dose of 500 mg/kg; in short: as §5
Mus musculus [24] = test: Antitumor activity against L1210 leukemia in mice (Percent increase in life span.) at the dose of 50 mg/kg; in short: as §5
Mus musculus [25] = test: Antitumor activity against L1210/ara-C leukemia in mice (Average weight per mouse on day 1.) at the dose of 100 mg/kg; in short: as §1
Mus musculus [26] = test: Antitumor activity against L1210/ara-C leukemia in mice (Average 7-day weight change) at the dose of 1000 mg/kg; in short: as §4
Mus musculus [27] = test: Antitumor activity against L1210/ara-C leukemia in mice (Percent increase in life span.) at the dose of 500 mg/kg; in short: as §6
Mus musculus [28] = test: Antitumor activity against L1210/ara-C leukemia in mice (Average weight per mouse on day 1.) at the dose of 500 mg/kg; in short: as §1
Mus musculus [29] = test: Antitumor activity against L1210 leukemia in mice (Average 7-day weight change) at the dose of 500 mg/kg; in short: as §3
Mus musculus [30] = test: Antitumor activity against L1210 leukemia in mice (Average weight per mouse on day 1.) at the dose of 50 mg/kg; in short: as §2
Mus musculus [31] = test: Antitumor activity against L1210/ara-C leukemia in mice (Percent increase in life span.) at the dose of 100 mg/kg; in short: as §6
Mus musculus [32] = test: Antitumor activity against L1210 leukemia in mice (Average 7-day weight change) at the dose of 250 mg/kg; in short: as §3

Nc1ccn([C@@H]2O[C@H](CO)[C@@H](O)[C@@H]2O)c(=O)n1 [CYTARABINE]
Average weight (Mus musculus [1]): 22 g mouse-1
Average weight (Mus musculus [2]): 22.6 g mouse-1
Weight change (Mus musculus [3]): -1 g mouse-1
Weight change (Mus musculus [4]): -14%
ILS at 100 mg/kg (Mus musculus [5]): 100%
Weight change (Mus musculus [6]): 4 g mouse-1
ILS at 250 mg/kg (Mus musculus [7]): 62%
Weight change (Mus musculus [8]): 0%
Weight change (Mus musculus [9]): -1.1 g mouse-1
Average weight (Mus musculus [10]): 22.6 g mouse-1
Average weight (Mus musculus [11]): 21.4 g mouse-1
ILS at 50 mg/kg (Mus musculus [12]): 0%
ILS at 1000 mg/kg (Mus musculus [13]): 87%
Weight change (Mus musculus [14]): -4%
Average weight (Mus musculus [15]): 19.4 g mouse-1
Weight change (Mus musculus [16]): 11%
ILS at 200 mg/kg (Mus musculus [17]): 112%
Weight change (Mus musculus [18]): -5%
Weight change (Mus musculus [19]): 0.8 g mouse-1
ILS at 250 mg/kg (Mus musculus [20]): 12%
Weight change (Mus musculus [21]): -3.1 g mouse-1
ILS at 200 mg/kg (Mus musculus [22]): -13%
ILS at 500 mg/kg (Mus musculus [23]): 62%
ILS at 50 mg/kg (Mus musculus [24]): 75%
Average weight (Mus musculus [25]): 24 g mouse-1
Weight change (Mus musculus [26]): 2.4 g mouse-1
ILS at 500 mg/kg (Mus musculus [27]): 12%
Average weight (Mus musculus [28]): 20.2 g mouse-1
Weight change (Mus musculus [29]): 0.4 g mouse-1
Average weight (Mus musculus [30]): 24 g mouse-1
ILS at 100 mg/kg (Mus musculus [31]): -13%
Weight change (Mus musculus [32]): 1.4 g mouse-1
